The source made the active and inactive calls. The calls are words filed in the database; no cut-off is given here.
Assays:
PC-3 [1] = assay: Cytotoxicity against human PC3 cells assessed as reduction in cell viability incubated for 48 hrs by SRB assay; type: functional, cell-based; conditions: PC-3, 48 h
In short: (§1)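 SRB colorimetric antiproliferative assay. Cells were grown in RPMI-1640 with 10% heat-inactivated FBS and penicillin/streptomycin at 37 °C and 5% CO2, and compound-exposed for 48 h. IC50 is the concentration causing 50% inhibition of cell viability, given as mean ± SD of three determinations.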

HeLa = assay: Cytotoxicity against human HeLa cells assessed as reduction in cell viability incubated for 48 hrs by SRB assay; type: functional, cell-based; in short: as §1
[2] = (§2) Inhibition of porcine brain tubulin polymerization incubated for 80 mins by fluorescence based spectrophotometry; design: species or system Sus scrofa
In short: (§3)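 Cell-free fluorescence kit assay. Tubulin (10 mg/mL) in buffer 1 with tubulin glycerol buffer and GTP (100 mM stock) was exposed to compound or DMSO for 80 min at 37 °C. Fluorescence (ex 360 nm, em 460 nm) was read each minute. IC50 was derived from five concentrations: 3, 5, 10, 20 and 40 μM.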

Sus scrofa [3] = species on record: Sus scrofa; assay: as §2; in short: as §3
Homo sapiens [4] = species on record: Homo sapiens; assay: Inhibition of tubulin polymerization in human PC3 cells assessed as disruption of microtubule network at 1 uM incubated for 48 hrs by immunohistochemistry; type: cell-based
In short: (§4)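 PC-3 cells were treated for 48 h, then fixed with 4% paraformaldehyde for 30 min and permeabilized with 0.1% Triton X-100 at 4 °C in the dark for 30 min. After blocking in PBS with 5% BSA, cells took anti-α-tubulin (1:500) overnight at 4 °C, then TRITC goat anti-rabbit IgG (1:500) for 1 h at RT. Nuclei were DAPI-stained and imaged by fluorescence microscopy at 20×.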

Homo sapiens [5] = species on record: Homo sapiens; assay: Inhibition of tubulin polymerization in human PC3 cells assessed as disruption of microtubule network at 0.02 uM incubated for 48 hrs by immunohistochemistry; type: cell-based; conditions: 1 uM, in the assay text read “at 1 uM” for “at 0.02 uM”; in short: as §4
PC-3 [6] = assay: Cell cycle arrest in human PC3 cells assessed as accumulation at G0/G1 phase at 0.5 uM incubated for 24 hrs by propidium iodide staining based FACS assay (reference value: 62.5%); type: functional
In short: (§5)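 PC-3 cells in RPMI-1640 with 10% FBS at 37 °C and 5% CO2. Cells were plated at 1.0×10^5 cells/mL and pre-incubated 24 h, then treated. They were collected by centrifugation, fixed in 70% ethanol overnight at 4 °C, resuspended in PBS with RNase A and propidium iodide, and analysed by flow cytometry for phase distribution against untreated control.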

PC-3 [7] = assay: Cell cycle arrest in human PC3 cells assessed as accumulation at S phase at 0.5 uM incubated for 24 hrs by propidium iodide staining based FACS assay (reference value: 23.5%); type: functional; in short: as §5
PC-3 [8] = assay: Cell cycle arrest in human PC3 cells assessed as accumulation at G2/M phase at 0.5 uM incubated for 24 hrs by propidium iodide staining based FACS assay (reference value: 14%); type: functional; in short: as §5
PC-3 [9] = assay: Cell cycle arrest in human PC3 cells assessed as accumulation at G0/G1 phase at 1 uM incubated for 24 hrs by propidium iodide staining based FACS assay (reference value: 62.5%); type: functional; in short: as §5
PC-3 [10] = assay: Cell cycle arrest in human PC3 cells assessed as accumulation at S phase at 1 uM incubated for 24 hrs by propidium iodide staining based FACS assay (reference value: 23.5%); type: functional; in short: as §5
PC-3 [11] = assay: Cell cycle arrest in human PC3 cells assessed as accumulation at G2/M phase at 1 uM incubated for 24 hrs by propidium iodide staining based FACS assay (reference value: 14%); type: functional; in short: as §5
Sus scrofa [12] = species on record: Sus scrofa; assay: Inhibition of porcine brain tubulin polymerization at 3 uM incubated for 80 mins by fluorescence based spectrophotometry
In short: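 Fluorescence-based kit assay. Tubulin (10 mg/mL) in buffer 1 with tubulin glycerol buffer and GTP (100 mM stock) was incubated with compound at 3 µM, with DMSO as vehicle control, at 37 °C for 80 min. Polymerization was followed as the fluorescence increase, read every minute at 360 nm excitation and 460 nm emission.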

Sus scrofa [13] = species on record: Sus scrofa; assay: Induction of porcine brain tubulin polymerization at 3 uM incubated for 80 mins by fluorescence based spectrophotometry
In short: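 Fluorescence-based cell-free kit assay. Tubulin (10 mg/mL) in buffer 1 with tubulin glycerol buffer and GTP (100 mM stock) was incubated with compound or DMSO vehicle for 80 min at 37 °C. Polymerization was followed as fluorescence increase read every minute at 360 nm excitation and 460 nm emission.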

COc1ccc(C2(c3cc(OC)c(OC)c(OC)c3)CC(c3ccc(Cl)cc3)=NO2)cc1O (stereo not given)
IC50 (PC-3 [1]): 0.47 µM
IC50 (HeLa): 3.29 µM
IC50 [2]: 30.7 µM
inhibition (Sus scrofa [3]): Dose-dependent effect
inhibition (Homo sapiens [4]): Active
inhibition (Homo sapiens [5]): Active
Activity (PC-3 [6]): 23.2%
Activity (PC-3 [7]): 13.3%
Activity (PC-3 [8]): 63.5%
Activity (PC-3 [9]): 6.7%
Activity (PC-3 [10]): 8.8%
Activity (PC-3 [11]): 84.5%

COc1ccc(C2(c3cc(OC)c(OC)c(OC)c3)CC(c3ccccn3)=NO2)cc1O (stereo not given)
IC50 (PC-3 [1]): > 10 µM
IC50 (HeLa): > 10 µM

COc1ccc(C2(c3cc(OC)c(OC)c(OC)c3)CC(c3ccc(O)cc3)=NO2)cc1O (stereo not given)
IC50 (PC-3 [1]): > 10 µM
IC50 (HeLa): 7.57 µM

COc1ccc(C2=NOC(c3ccc(OC)c(O)c3)(c3cc(OC)c(OC)c(OC)c3)C2)cc1 (stereo not given)
IC50 (PC-3 [1]): > 10 µM
IC50 (HeLa): > 10 µM

COc1ccc([C@]2(c3cc(OC)c(OC)c(OC)c3)CC3=C(CCCC3=O)O2)cc1O
IC50 (PC-3 [1]): 15.1 µM
IC50 (HeLa): > 10 µM

COc1ccc(C2(c3cc(OC)c(OC)c(OC)c3)CC(C#N)=C(c3cccs3)O2)cc1O (stereo not given)
IC50 (PC-3 [1]): 4.8 µM
IC50 (HeLa): > 10 µM

CCCCC1(c2cc(OC)c(OC)c(OC)c2)CC(C#N)=C(C(C)(C)C)O1 (stereo not given)
IC50 (PC-3 [1]): > 10 µM
IC50 (HeLa): > 10 µM

COc1ccc(C2(c3cc(OC)c(OC)c(OC)c3)CC(C#N)=C(c3ccc(Cl)c(Cl)c3)O2)cc1O (stereo not given)
IC50 (PC-3 [1]): > 10 µM
IC50 (HeLa): > 10 µM

CCC(=O)C1=C(CC)OC(c2ccc(OC)c(O)c2)(c2cc(OC)c(OC)c(OC)c2)C1 (stereo not given)
IC50 (PC-3 [1]): 8.47 µM
IC50 (HeLa): > 10 µM

C=C(c1ccc(OC)c(O)c1)c1cc(OC)c(OC)c(OC)c1
IC50 (PC-3 [1]): 0.001 µM
IC50 (HeLa): 0.085 µM
inhibition (Sus scrofa [12]): Active

COc1ccc(C2(c3cc(OC)c(OC)c(OC)c3)CC(c3ccc(Cl)cc3OC)=NO2)cc1O (stereo not given)
IC50 (PC-3 [1]): > 10 µM
IC50 (HeLa): > 10 µM

CCCCC1(c2cc(OC)c(OC)c(OC)c2)CC(C(=O)c2ccccc2)=C(c2ccccc2)O1 (stereo not given)
IC50 (PC-3 [1]): > 10 µM
IC50 (HeLa): > 10 µM

COc1ccc(C2(c3cc(OC)c(OC)c(OC)c3)CC(C#N)=C(c3ccccc3Cl)O2)cc1O (stereo not given)
IC50 (PC-3 [1]): 0.79 µM
IC50 (HeLa): > 10 µM

COc1ccc(C2=NOC(c3ccc(OC)c(O)c3)(c3cc(OC)c(OC)c(OC)c3)C2)cc1O (stereo not given)
IC50 (PC-3 [1]): > 10 µM
IC50 (HeLa): > 10 µM

CC(=O)O[C@H]1C(=O)[C@@]2(C)[C@H]([C@H](OC(=O)c3ccccc3)[C@]3(O)C[C@H](OC(=O)[C@H](O)[C@@H](NC(=O)c4ccccc4)c4ccccc4)C(C)=C1C3(C)C)[C@]1(OC(C)=O)CO[C@@H]1C[C@@H]2O
Activity (Sus scrofa [13]): Active

COc1ccc(C2(c3cc(OC)c(OC)c(OC)c3)CC(C(=O)c3ccccc3)=C(C)O2)cc1O (stereo not given)
IC50 (PC-3 [1]): > 10 µM
IC50 (HeLa): > 10 µM

CCCCC1(c2cc(OC)c(OC)c(OC)c2)CC(c2ccc(O)c(OC)c2)=NO1 (stereo not given)
IC50 (PC-3 [1]): > 10 µM
IC50 (HeLa): > 10 µM

COc1ccc([C@]2(c3cc(OC)c(OC)c(OC)c3)CC(C#N)=C(c3ccccc3)O2)cc1O
IC50 (PC-3 [1]): 10.2 µM
IC50 (HeLa): > 10 µM

COc1ccc(C2(c3cc(OC)c(OC)c(OC)c3)CC(C(C)=O)=C(C)O2)cc1O (stereo not given)
IC50 (PC-3 [1]): 6.37 µM
IC50 (HeLa): > 10 µM

COc1ccc(C2(c3cc(OC)c(OC)c(OC)c3)CC(c3ccccc3Cl)=NO2)cc1O (stereo not given)
IC50 (PC-3 [1]): 0.81 µM
IC50 (HeLa): 3.27 µM

— ChEMBL document CHEMBL4043172, “Constructing novel dihydrofuran and dihydroisoxazole analogues of isocombretastatin-4 as tubulin polymerization inhibitors through [3+2] reactions” (Bioorg Med Chem, 2017)
